Only some compounds are listed: those with a hit (about 3.1% of all), similar ones and a draw of the others.
MEKK3 PB1 HTS: raises or lowers MEK5 binding to the human MEKK3 PB1 domain; Q99759; bead-based flow cytometry, Alexa488-MEK5 binding to MEKK3; actives lie on both sides; 0 = blocked by unlabeled MEK5, 100 = vehicle; binding response (% of control), % at 10 µM; 1.4% of 290,000 active; AID 1529;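 active means binding response more than 3 SD above or below the average of its plate-row segment, actives on both sides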;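 further: Alexa488 bead fluorescence after subtracting the streptavidin-only scavenger bead signal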
Target sequence (Q99759 whole entry, looked up, the tested form may be a part): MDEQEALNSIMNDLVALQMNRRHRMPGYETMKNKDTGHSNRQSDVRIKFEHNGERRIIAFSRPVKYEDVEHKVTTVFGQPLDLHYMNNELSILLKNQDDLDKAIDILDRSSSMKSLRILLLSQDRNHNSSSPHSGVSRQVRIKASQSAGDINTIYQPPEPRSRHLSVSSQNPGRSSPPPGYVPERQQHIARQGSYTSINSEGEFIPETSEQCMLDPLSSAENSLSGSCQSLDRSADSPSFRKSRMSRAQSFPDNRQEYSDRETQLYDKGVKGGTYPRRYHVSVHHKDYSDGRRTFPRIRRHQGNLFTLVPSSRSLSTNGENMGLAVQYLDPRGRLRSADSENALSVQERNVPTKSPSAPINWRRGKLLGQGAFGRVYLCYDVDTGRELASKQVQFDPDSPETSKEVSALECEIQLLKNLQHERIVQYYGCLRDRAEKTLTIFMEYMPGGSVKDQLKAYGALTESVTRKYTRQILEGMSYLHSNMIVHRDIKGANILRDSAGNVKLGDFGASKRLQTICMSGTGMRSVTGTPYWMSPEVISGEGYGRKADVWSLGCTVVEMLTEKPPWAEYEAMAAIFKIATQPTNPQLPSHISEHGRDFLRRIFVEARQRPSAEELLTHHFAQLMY
UBC13 inh: human UBC13 polyubiquitination inhibition. P61088. UBC13 polyubiquitin chain formation, TR-FRET. inhibition, % at 20 µM. 0.47% of 330,000 active; in the data active means inhibition above about 45%, passing the limit was not always enough
Apaf1 inhib: blocks human Apaf-1 apoptosome activity | O14727 | reconstituted apoptosome caspase-3 activity, DEVD-Rh110 fluorescence | inhibition, % at 20 µM | 0.71% of 330,000 active | AID 489030; active means inhibition of at least 40% at 20 µM;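 further: plate controls were DMSO wells for no effect and DEVD-CHO caspase inhibitor wells for full effect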
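System: Apoptosome proteins | Medium: Hepes pH 7.5 with detergent and BSA | Also added: Cytochrome c trigger plus (Z-DEVD)2-Rh110 caspase-3 substrate | Incubation: 30 min compound preincubation, 50 min activation, room temperature | Detection: Rhodamine 110 fluorescence at Ex 480/Em 540 nm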
PREPL inhibitor: human PREPL enzyme inhibition. Q4J6C6. recombinant PREPL, fluorescence polarization activity-based probe. inhibition, % at 5.96 µM. 0.68% of 320,000 active. AID 2751; in the data active means inhibition above about 43%;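 further: 0% = enzyme with DMSO and 100% = wells lacking enzyme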
MEKK2 mut-MEK5: signal of MEK5 binding to mutant human MEKK2 PB1 domain | AID 1530 | percent response, % at 10 µM | bead flow cytometry, Alexa488-MEK5 binding to MEKK2 mutant | 0.35% of 290,000 active; in the data active means percent response above about 24%, passing the limit was not always enough
MEKK2wt PB1 HTS: raises or lowers MEK5 binding to wildtype human MEKK2 PB1 domain. Q9Y2U5. bead flow cytometry, Alexa488-MEK5 binding to MEKK2 WT; actives lie on both sides. binding response (% of control), % at 10 µM. 1.1% of 290,000 active; in the data active means binding response below about 67% or above about 130%
Apaf-1 inh conf2: Apaf-1 inhibition, single-dose confirmed. shares compounds with Apaf1 inhib. reconstituted apoptosome, caspase-3 DEVD-Rh110 fluorescence. inhibition, % at 20 µM. 25% of 1,800 active. AID 504614;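 active means mean inhibition of at least 40% at 20 µM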;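 further: plate controls were DMSO wells for no effect and DEVD-CHO caspase inhibitor control wells for full effect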
Rh110 quench: interferes with Rh110 fluorescence, flagging false Apaf-1 inhibitors. shares compounds with Apaf1 inhib. Rh110 fluorescence interference, quenched caspase reaction. activation (fluorescence interference), % at 20 µM. 1,800 tested, under 10 active;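 active means signal rise of 40% or more at 20 µM, treated as a fluorescence artifact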
Apaf1 inh interf: shows fluorescence interference in the Apaf-1 inhibitor assay format; AID 588538; IC50, µM; shares compounds with Apaf1 inhib; fluorescence interference counterscreen, Apaf-1 assay format; 460 tested, under 10 active; call rule not given here
Starred values were filed as active, the others as inactive.

How did COc1ccc(C(C[N+](=O)[O-])c2c(C)cc3ccccn23)cc1 (centres undefined) do in these assays?
MEKK3 PB1 HTS: 104; UBC13 inh: -16; Apaf1 inhib: 12; PREPL inhibitor: 24; MEKK2 mut-MEK5: 0; MEKK2wt PB1 HTS: 97

What do the screens show for `CC1Sc2ccc(S(=O)(=O)N3CCC(C(=O)Nc4ccc(Cl)cc4)CC3)cc2NC1=O` (centres undefined)?
MEKK3 PB1 HTS: 98; UBC13 inh: -3; Apaf1 inhib: 19; PREPL inhibitor: -2; MEKK2 mut-MEK5: 0; MEKK2wt PB1 HTS: 103

How did COc1ccc(CN(C)C(=O)c2cc(S(=O)(=O)NCc3ccccc3)ccc2C)c(OC)c1 do in these assays?
UBC13 inh: 33; Apaf1 inhib: 61*; PREPL inhibitor: 10; Apaf-1 inh conf2: 40*; Rh110 quench: 11; Apaf1 inh interf: >100

How did CC1Cc2cc(-c3csc(NC(=O)Cc4cccs4)n3)ccc2N1S(C)(=O)=O (centres undefined) do in these assays?
UBC13 inh: 9; Apaf1 inhib: -1; PREPL inhibitor: 7

What do the screens show for `Cc1ccc(C(=O)N2CCN(c3ccc(NC(=S)NC(=O)c4cccs4)cc3)CC2)cc1`?
MEKK3 PB1 HTS: 104; UBC13 inh: 12; Apaf1 inhib: 27; PREPL inhibitor: 15; MEKK2 mut-MEK5: 1; MEKK2wt PB1 HTS: 103

What do the screens show for `O=C(c1ccccc1)c1ccc(OCC(O)CNC2CCCc3ccccc32)cc1` (centres undefined)?
MEKK3 PB1 HTS: 105; UBC13 inh: 25; Apaf1 inhib: 52*; PREPL inhibitor: -18; MEKK2 mut-MEK5: 1; MEKK2wt PB1 HTS: 109; Apaf-1 inh conf2: 20; Rh110 quench: 10

Results for O=C(C[C@H]1C/C=C\CC[C@H](Cc2ccc(F)cc2)C(=O)OC[C@H]2CCCN2C1=O)N[C@H](CO)Cc1ccccc1 ?
UBC13 inh: -10; Apaf1 inhib: 13; PREPL inhibitor: 34

Results for Cc1ccc(O)c(CNc2cccc3cccnc23)c1 ?
MEKK3 PB1 HTS: 99; UBC13 inh: -105; Apaf1 inhib: 93*; PREPL inhibitor: 14; MEKK2 mut-MEK5: -4; MEKK2wt PB1 HTS: 94; Apaf-1 inh conf2: 38; Rh110 quench: 4

How did C[C@@H]1CN([C@@H](C)CO)C(=O)c2cc(NC(=O)Nc3ccc(F)cc3)ccc2O[C@@H]1CN(C)Cc1ccc(Oc2ccccc2)cc1 do in these assays?
UBC13 inh: 21; Apaf1 inhib: 42*; PREPL inhibitor: 34; Apaf-1 inh conf2: 11; Rh110 quench: 10

What do the screens show for `CN(C)C=Nc1c(Br)cc(Br)c2nonc12`?
MEKK3 PB1 HTS: 91; UBC13 inh: -75; Apaf1 inhib: 43*; PREPL inhibitor: -5; MEKK2 mut-MEK5: -21; MEKK2wt PB1 HTS: 84; Apaf-1 inh conf2: 39; Rh110 quench: 2

How did CCN1CCN(CCNC(=O)c2ccc(/C=C3\Sc4ccccc4N(Cc4ccccc4F)C3=O)cc2)CC1 do in these assays?
MEKK3 PB1 HTS: 103; UBC13 inh: 38; Apaf1 inhib: 41*; PREPL inhibitor: -28; MEKK2 mut-MEK5: 2; MEKK2wt PB1 HTS: 121; Apaf-1 inh conf2: 27; Rh110 quench: 6

Results for CC(C)=CCC/C(C)=C/CNC(=O)C[C@H]1C[C@H](C(=O)N2CCOCC2)[C@@]2(C)c3[nH]c4ccc(Cl)cc4c3CCN2C1=O ?
Apaf1 inhib: 42*; Apaf-1 inh conf2: 27; Rh110 quench: 10

How did C[C@H](CO)N1C[C@H](C)[C@@H](CN(C)S(=O)(=O)c2cccs2)Oc2c(NS(=O)(=O)c3cn(C)cn3)cccc2C1=O do in these assays?
UBC13 inh: -3; Apaf1 inhib: 6; PREPL inhibitor: 5

Source: PubChem (several laboratories)
